Laboratory results as given in PMC2688716 (European neuropsychopharmacology : the journal of the …, 2008).
Counter-ions that a name gives are not always drawn.

Columns and labels:
Serotonin transporter = Serotonin transporter (Rattus norvegicus, UniProt P31652); assay: Radioligand binding, serotonin transporter; settings: 0.2 nM [3H]paroxetine; nonspecific 1.5 μM imipramine; rat brainstem; 90 min at 25° C; in-house; >10,000 = less than 30% displacement
Melatonin receptor = assay: Radioligand binding, melatonin receptors; settings: 70 pM [125I]2-Iodomelatonin; nonspecific 0.1 μM 2-iodomelatonin; chicken brain; by NOVASCREEN; >10,000 = less than 30% displacement
How it was run: (§1)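 Run by a contract screening service. Binding was measured in tissue homogenates. Ki was calculated with the Cheng-Prusoff equation from separately determined Kd values and reported as mean ± SEM of replicate assays.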

[1] = target: Muscarinic, central receptor; assay: Radioligand binding, muscarinic central; settings: 0.15 nM [3H]QNB; nonspecific 0.1 μM atropine; rat cerebral cortex; by NOVASCREEN; >10,000 = less than 30% displacement
[2] = target: Muscarinic, peripheral receptor; assay: Radioligand binding, muscarinic peripheral; settings: 0.3 nM [3H]QNB; nonspecific 0.1 μM atropine; guinea pig bladder; by NOVASCREEN; >10,000 = less than 30% displacement
[3] = target: Calcium, type N ion channel (Rattus norvegicus, UniProt Q02294); assay: Radioligand binding, calcium channel type N; settings: 0.01 nM [125I]ω-conotoxin GVIA; nonspecific 0.1 μM ω-conotoxin GVIA; rat cerebral cortex; by NOVASCREEN; >10,000 = less than 30% displacement
Chain of Calcium, type N ion channel (P54287 whole entry): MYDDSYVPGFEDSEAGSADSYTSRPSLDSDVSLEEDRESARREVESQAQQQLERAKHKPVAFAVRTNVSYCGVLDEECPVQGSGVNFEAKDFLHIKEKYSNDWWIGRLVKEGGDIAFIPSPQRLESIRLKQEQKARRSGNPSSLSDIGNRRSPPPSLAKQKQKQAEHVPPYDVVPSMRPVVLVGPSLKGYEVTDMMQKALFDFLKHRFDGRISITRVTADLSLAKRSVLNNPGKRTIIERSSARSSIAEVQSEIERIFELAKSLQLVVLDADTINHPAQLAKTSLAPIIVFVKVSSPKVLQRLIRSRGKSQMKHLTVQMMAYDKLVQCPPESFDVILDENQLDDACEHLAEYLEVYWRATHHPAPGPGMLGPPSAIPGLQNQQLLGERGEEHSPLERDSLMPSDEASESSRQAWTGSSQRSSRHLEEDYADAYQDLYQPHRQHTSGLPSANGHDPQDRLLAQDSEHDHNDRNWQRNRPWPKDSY
Chain of Calcium, type N ion channel (P54290 945-1091, further chain): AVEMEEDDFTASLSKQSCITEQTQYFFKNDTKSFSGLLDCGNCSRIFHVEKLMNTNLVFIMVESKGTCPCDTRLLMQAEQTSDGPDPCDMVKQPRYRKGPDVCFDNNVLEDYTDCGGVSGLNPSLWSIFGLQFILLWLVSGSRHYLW
Chain of Calcium, type N ion channel (Q02294 whole entry): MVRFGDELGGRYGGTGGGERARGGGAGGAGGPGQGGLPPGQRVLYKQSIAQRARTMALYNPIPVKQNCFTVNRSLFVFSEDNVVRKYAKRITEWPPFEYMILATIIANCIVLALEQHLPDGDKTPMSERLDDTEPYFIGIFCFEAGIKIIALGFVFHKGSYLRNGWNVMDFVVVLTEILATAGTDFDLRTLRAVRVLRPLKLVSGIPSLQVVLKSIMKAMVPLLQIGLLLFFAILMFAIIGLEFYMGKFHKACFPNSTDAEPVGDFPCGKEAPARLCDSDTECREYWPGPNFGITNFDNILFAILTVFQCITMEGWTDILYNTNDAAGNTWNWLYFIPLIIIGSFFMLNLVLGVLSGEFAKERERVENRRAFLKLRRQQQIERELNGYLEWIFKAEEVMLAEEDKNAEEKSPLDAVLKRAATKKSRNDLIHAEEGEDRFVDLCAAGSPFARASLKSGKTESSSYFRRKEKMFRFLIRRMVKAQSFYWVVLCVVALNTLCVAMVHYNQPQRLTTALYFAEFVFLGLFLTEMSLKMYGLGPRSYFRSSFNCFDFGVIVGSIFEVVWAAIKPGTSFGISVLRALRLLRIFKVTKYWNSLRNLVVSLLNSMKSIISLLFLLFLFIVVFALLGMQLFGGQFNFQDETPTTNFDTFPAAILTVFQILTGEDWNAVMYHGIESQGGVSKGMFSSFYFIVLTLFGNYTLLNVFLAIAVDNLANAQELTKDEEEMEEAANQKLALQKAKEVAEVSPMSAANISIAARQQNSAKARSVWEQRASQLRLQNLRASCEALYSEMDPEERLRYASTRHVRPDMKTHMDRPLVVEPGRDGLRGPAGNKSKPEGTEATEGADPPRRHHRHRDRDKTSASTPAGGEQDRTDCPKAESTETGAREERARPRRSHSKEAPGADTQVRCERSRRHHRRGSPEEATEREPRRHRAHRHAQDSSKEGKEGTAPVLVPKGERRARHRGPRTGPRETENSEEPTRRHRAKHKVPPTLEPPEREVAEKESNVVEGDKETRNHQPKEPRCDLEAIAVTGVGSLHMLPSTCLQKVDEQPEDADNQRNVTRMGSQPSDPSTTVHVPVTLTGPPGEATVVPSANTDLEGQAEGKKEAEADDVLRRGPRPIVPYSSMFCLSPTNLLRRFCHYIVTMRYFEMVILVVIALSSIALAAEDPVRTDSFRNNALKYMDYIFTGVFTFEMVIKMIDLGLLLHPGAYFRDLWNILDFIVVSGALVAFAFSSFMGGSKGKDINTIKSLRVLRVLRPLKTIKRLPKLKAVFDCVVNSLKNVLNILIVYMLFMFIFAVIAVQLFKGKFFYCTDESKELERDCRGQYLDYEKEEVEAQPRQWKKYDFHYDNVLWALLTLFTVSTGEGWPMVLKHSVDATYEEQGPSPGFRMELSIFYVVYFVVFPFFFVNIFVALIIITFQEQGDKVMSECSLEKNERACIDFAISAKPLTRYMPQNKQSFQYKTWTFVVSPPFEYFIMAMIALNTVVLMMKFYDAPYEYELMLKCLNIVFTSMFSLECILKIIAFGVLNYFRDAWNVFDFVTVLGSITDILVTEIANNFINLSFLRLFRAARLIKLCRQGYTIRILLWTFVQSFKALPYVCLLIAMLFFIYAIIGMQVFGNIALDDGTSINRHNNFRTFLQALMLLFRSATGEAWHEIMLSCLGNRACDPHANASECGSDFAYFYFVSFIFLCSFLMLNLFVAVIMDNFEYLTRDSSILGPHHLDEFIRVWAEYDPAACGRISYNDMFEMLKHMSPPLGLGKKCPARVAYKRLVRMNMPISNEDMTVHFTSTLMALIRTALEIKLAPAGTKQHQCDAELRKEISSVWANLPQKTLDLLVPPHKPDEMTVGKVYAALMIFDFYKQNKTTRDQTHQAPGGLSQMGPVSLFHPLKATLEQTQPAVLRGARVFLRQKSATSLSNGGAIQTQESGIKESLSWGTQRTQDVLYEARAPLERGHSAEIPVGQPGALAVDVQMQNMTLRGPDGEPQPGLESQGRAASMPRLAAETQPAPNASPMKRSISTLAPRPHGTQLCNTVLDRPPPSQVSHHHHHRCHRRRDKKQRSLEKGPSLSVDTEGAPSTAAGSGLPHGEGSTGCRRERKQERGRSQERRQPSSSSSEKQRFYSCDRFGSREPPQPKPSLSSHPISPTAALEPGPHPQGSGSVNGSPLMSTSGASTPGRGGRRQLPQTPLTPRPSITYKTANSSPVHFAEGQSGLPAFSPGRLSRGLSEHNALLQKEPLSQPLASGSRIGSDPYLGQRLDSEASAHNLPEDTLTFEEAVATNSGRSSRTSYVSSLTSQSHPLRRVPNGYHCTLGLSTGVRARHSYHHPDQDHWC
Chain of Calcium, type N ion channel (P54290 25-944, further chain): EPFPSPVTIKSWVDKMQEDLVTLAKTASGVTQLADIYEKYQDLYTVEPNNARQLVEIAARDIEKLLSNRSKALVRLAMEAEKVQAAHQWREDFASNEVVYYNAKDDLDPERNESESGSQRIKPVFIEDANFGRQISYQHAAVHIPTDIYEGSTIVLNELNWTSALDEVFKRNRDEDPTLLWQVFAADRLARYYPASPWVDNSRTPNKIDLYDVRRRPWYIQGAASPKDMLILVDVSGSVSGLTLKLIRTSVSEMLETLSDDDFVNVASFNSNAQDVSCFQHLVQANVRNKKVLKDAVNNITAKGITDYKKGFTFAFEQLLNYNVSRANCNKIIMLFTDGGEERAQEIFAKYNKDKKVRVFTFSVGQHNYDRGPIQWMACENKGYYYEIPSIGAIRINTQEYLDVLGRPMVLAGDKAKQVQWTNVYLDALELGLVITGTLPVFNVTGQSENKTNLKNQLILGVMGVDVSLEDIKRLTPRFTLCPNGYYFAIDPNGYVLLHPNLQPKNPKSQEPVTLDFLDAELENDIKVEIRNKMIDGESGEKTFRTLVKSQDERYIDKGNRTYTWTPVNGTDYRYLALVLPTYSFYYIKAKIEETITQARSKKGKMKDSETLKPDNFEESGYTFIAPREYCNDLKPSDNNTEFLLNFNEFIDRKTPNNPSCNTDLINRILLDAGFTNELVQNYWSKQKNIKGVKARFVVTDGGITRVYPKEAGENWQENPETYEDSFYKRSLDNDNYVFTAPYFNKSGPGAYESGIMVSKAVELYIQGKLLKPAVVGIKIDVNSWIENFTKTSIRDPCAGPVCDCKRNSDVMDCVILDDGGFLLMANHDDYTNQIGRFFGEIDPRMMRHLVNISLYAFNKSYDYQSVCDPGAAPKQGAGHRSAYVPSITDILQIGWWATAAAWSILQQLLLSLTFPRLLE

[4] = target: Potassium, ATP-sensitive ion channel; assay: Radioligand binding, ATP-sensitive potassium channel; settings: 0.2 nM [3H]glibenclamide; nonspecific 0.1 μM glibenclamide; rat cerebral cortex; by NOVASCREEN; >10,000 = less than 30% displacement
How it was run: as §1

male, Swiss Webster mice [5] = assay: Locomotor activity measurements; assay type: in vivo, mouse; settings: i.p.
male, Swiss Webster mice [6] = assay: Dopamine assay, striatum; assay type: in vivo, mouse; settings: AC927 10 mg/kg pretreatment + methamphetamine 5 mg/kg; Tukey q=5.58, P < 0.01
male, Swiss Webster mice [7] = assay: Dopamine assay, cerebellum; assay type: in vivo, mouse; settings: AC927 10 mg/kg pretreatment + methamphetamine 5 mg/kg; Tukey q=4.55, P < 0.05
male, Swiss Webster mice [8] = assay: Core body temperature measurements; assay type: in vivo, mouse; settings: AC927 5–20 mg/kg, i.p., 4 times at 2 h intervals; measured 1 h after each injection
[9] = ref Matsumoto and Mack, 2001; Matsumoto et al., 2002, 2003; cited from earlier work
tumor cells = settings: through a σ receptor-mediated mechanism; ref Crawford et al., 2002; cited from earlier work
male, Swiss Webster mice [10] = assay: Dopamine transporter; settings: 4 times at 2 h intervals
NG108-15 cells = assay: Cytotoxicity; assay type: cell-based; settings: methamphetamine 10–300 μM; 24 h and 48 h; 37° C; P < 0.0001

Chain of Serotonin transporter (P31652 whole entry): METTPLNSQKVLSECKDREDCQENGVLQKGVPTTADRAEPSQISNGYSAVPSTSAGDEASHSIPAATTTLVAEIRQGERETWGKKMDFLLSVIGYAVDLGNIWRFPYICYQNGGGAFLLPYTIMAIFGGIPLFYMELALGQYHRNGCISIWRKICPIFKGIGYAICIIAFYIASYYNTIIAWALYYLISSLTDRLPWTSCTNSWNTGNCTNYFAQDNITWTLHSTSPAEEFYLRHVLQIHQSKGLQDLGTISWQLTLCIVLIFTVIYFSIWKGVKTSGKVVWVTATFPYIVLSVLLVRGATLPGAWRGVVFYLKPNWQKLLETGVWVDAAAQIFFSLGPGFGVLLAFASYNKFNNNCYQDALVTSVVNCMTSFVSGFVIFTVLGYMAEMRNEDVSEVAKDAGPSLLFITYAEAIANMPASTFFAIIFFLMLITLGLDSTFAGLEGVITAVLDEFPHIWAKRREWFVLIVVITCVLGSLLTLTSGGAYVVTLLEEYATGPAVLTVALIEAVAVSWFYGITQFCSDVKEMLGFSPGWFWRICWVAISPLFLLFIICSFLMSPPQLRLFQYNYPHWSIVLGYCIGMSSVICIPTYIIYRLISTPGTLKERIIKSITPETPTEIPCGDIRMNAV

Row | SMILES | Ki (Serotonin transporter) [µM] | Ki (Melatonin receptor) [µM] | Ki [1] [µM] | Ki [2] [µM] | Ki [3] [µM] | Ki [4] [µM] | Locomotor activity, dose response of AC927 alone (male, Swiss Webster mice [5]; AC927 0–20 mg/kg, activity quantified for 30 min, F(2,23)=7.45, P < 0.005) | Locomotor activity vs. saline control (male, Swiss Webster mice [5]; AC927 alone 10 mg/kg, q=1.09, n.s.) | Locomotor activity vs. saline control (male, Swiss Webster mice [5]; AC927 alone 20 mg/kg, q=3.80, P < 0.01) | Methamphetamine-induced striatal dopamine depletion, AC927 10 mg/kg (male, Swiss Webster mice [6]) | Methamphetamine-induced cerebellar dopamine depletion, AC927 10 mg/kg (male, Swiss Webster mice [7]) | Core body temperature, AC927 alone (male, Swiss Webster mice [8]) | Acute locomotor stimulant effects of cocaine [9] | Apoptosis in tumor cells (tumor cells) | DAT immunoreactivity in striatum, AC927 alone (male, Swiss Webster mice [10]; AC927 10 mg/kg, i.p. + saline, q=3.56, n.s.) | Locomotor activity, dose response of methamphetamine (male, Swiss Webster mice [5]; methamphetamine 0–1 mg/kg, activity quantified for 30 min, F(3,34)=5.93, P < 0.005) | Locomotor activity vs. saline control (male, Swiss Webster mice [5]; methamphetamine 1 mg/kg, Dunnett q=3.61, P < 0.01) | Cytotoxicity (cell morphology score), methamphetamine (NG108-15 cells) | DAT immunoreactivity in striatum, methamphetamine (male, Swiss Webster mice [10]; methamphetamine 5 mg/kg, i.p., one week later, q=14.26, P < 0.001)
1 | O=C(O)C(=O)O.c1ccc(CCN2CCCCC2)cc1 [AC927, N-phenethylpiperidine oxalate] | > 10 | > 10 | > 10 | > 10 | > 10 | > 10 | dose dependently decreased locomotor activity | did not differ significantly from the saline control | differed significantly from the saline control | significantly attenuated | significantly attenuated | did not significantly change core body temperature | significantly attenuate the acute locomotor stimulant effects of cocaine | attenuate apoptosis in tumor cells | no significant effects on DAT expression | – | – | – | –
2 | CN[C@@H](C)Cc1ccccc1 [Methamphetamine, Methamphetamine hydrochloride, reference compound] | – | – | – | – | – | – | – | – | – | – | – | – | – | – | – | progressive increase in locomotor activity | differed significantly from the saline control | concentration dependent increase in neurotoxicity | significant reduction in DAT immunoreactivity
